Assay results reported in PMC6431292 (Journal of molecular biology, 2018).
Residue numbers refer to the chain shown, from its start.

What was measured:
Type in all cases: binding
[1] = target: T1, BLVRB (biliverdin reductase B) (Homo sapiens, UniProt P30043, R78A); test: isothermal titration calorimetry
T1 sequence (P30043 1-206 R78A): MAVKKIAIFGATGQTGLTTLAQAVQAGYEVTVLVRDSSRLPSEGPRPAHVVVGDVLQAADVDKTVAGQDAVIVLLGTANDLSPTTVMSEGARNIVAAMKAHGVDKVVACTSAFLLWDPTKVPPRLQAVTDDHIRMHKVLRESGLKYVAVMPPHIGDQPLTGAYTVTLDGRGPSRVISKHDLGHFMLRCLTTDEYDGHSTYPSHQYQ
In short: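 Human BLVRB (R78A mutant) expressed in E. coli BL21/DE3 with a cleavable N-terminal His-tag, Ni-purified under denaturing conditions, refolded by dialysis, tag removed, then gel-filtered. ITC used 100 μM enzyme in the cell, titrated with reduced or oxidized coenzyme (freshly prepared) at 1 mM. Buffer was 50 mM Bis–Tris pH 6.5, 50 mM NaCl, 1 mM DTT, at 20 °C. Runs were done in duplicate.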

[2] = target: T2, BLVRB (biliverdin reductase B) (Homo sapiens, UniProt P30043); test: isothermal titration calorimetry
T2 sequence (P30043 1-206): T1 sequence (P30043 1-206 R78A) with A78R

[3] = target: T2, BLVRB (biliverdin reductase B); test: NMR titration

| Kd [1] | Kd [2] | Kd [3] | SMILES |
| --- | --- | --- | --- |
| 2800 ± 200 nM | 400 ± 200 nM | – | NC(=O)c1ccc[n+]([C@@H]2O[C@H](COP(=O)(O)OP(=O)(O)OC[C@H]3O[C@@H](n4cnc5c(N)ncnc54)[C@H](OP(=O)(O)O)[C@@H]3O)[C@@H](O)[C@H]2O)c1 [NADP^+] |
| – | 300 ± 200 nM | – | NC(=O)C1=CN([C@@H]2O[C@H](COP(=O)(O)OP(=O)(O)OC[C@H]3O[C@@H](n4cnc5c(N)ncnc54)[C@H](OP(=O)(O)O)[C@@H]3O)[C@@H](O)[C@H]2O)C=CC1 [NADPH] |
| – | – | 590000 ± 80000 nM | Cc1cc2nc3c(=O)[nH]c(=O)nc-3n(C[C@H](O)[C@H](O)[C@H](O)COP(=O)(O)OP(=O)(O)OC[C@H]3O[C@@H](n4cnc5c(N)ncnc54)[C@H](O)[C@@H]3O)c2cc1C [FAD] |
